Test results: ChEMBL document CHEMBL4396885, “Thioether-based 2-aminobenzamide derivatives: Novel HDAC inhibitors with potent in vitro and in vivo antitumor activity” (Eur J Med Chem, 2019)

Columns and labels:
A549 [1] = assay: Induction of apoptosis in human A549 cells assessed as necrotic cells at 0.5 uM after 48 hrs by Annexin V-FITC/propidium iodide staining based flow cytometry (reference value: 0.135%); type: functional
Summary of the method: (§1)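 A549 seeded 4×10⁶ cells/well, dosed after 12 h with compound at various concentrations, harvested after 48 h. Resuspended in annexin-binding buffer, stained with Annexin V-FITC and propidium iodide for 15 min in the dark, analysed by flow cytometry; means of three separate experiments.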

A-375 [2] = assay: Antiproliferative activity against human A375 cells assessed as growth inhibition at 2 uM after 72 hrs by CCK-8 assay relative to control; type: functional; details: A-375, 72 h, read-out: GI
A549 [3] = assay: Cell cycle arrest in human A549 cells assessed as accumulation of cells at G2/M phase at 0.5 uM after 48 hrs by propidium iodide staining-based flow cytometry (reference value: 13.62%); type: functional
SMMC-7721 [4] = assay: Antiproliferative activity against human SMMC7721 cells assessed as growth inhibition at 2 uM after 72 hrs by CCK-8 assay relative to control; type: functional; details: SMMC-7721, 72 h, read-out: GI
A-375 [5] = assay: Antiproliferative activity against human A375 cells assessed as growth inhibition at 8 uM after 72 hrs by CCK-8 assay relative to control; type: functional; details: A-375, 72 h, read-out: GI
A549 [6] = assay: Antiproliferative activity against human A549 cells assessed as decrease in cell viability after 72 hrs by CCK-8 assay; type: functional, cell-based; details: A549, 72 h
Summary of the method: (§2)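 Cells grown to 70–85% confluence (A375, A549, HCT116 in RPMI1640; HeLa, SMMC7721 in DMEM; 10% FBS, 37 °C, 5% CO2), seeded 4000/well, dosed after 12 h across a concentration range, incubated 72 h, then CCK-8 for 1 h; absorbance at 450 nm. IC50 as mean ± SD of three separate experiments.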

A549 [7] = assay: Cell cycle arrest in human A549 cells assessed as accumulation of cells at S phase at 1 uM after 48 hrs by propidium iodide staining-based flow cytometry (reference value: 12.83%); type: functional
NIH3T3 = assay: Cytotoxicity against mouse NIH/3T3 cells assessed as reduction in cell viability after 72 hrs by CCK-8 assay; type: cell-based; details: NIH3T3, 72 h
[8] = Clearance in ICR mouse at 4 mg/kg, iv after 0.08 to 24 hrs by LC-MS/MS analysis; type: ADME, organism-based; details: in vivo
Summary of the method: (§3)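 Male ICR mice (29.7~37.4 g), single iv dose 4 mg/kg in DMSO:40% SBE-β-CD 20:80 (v/v). Retro-orbital blood at 0.08–24 h into EDTA-K2 tubes; plasma protein-precipitated with acetonitrile containing internal standards, analysed by LC-MS/MS; n=3 per time point; noncompartmental analysis.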

A549 [9] = assay: Antiproliferative activity against human A549 cells assessed as growth inhibition at 8 uM after 72 hrs by CCK-8 assay relative to control; type: functional; details: A549, 72 h, read-out: GI
A549 [10] = assay: Inhibition of colony formation in human A549 cells incubated for 10 to 14 days by crystal violet staining based assay; type: functional, cell-based
Summary of the method: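 A549 seeded 3000 cells/well, treated after 12 h at 0.5, 1 and 2 µM, grown 10–14 days, fixed in 4% paraformaldehyde for 15 min and stained with 0.1% crystal violet.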

SMMC-7721 [11] = assay: Antiproliferative activity against human SMMC7721 cells assessed as decrease in cell viability after 72 hrs by CCK-8 assay; type: functional, cell-based; details: SMMC-7721, 72 h; summary of the method: as §2
[12] = AUC (0 to t) in ICR mouse at 4 mg/kg, iv after 0.08 to 24 hrs by LC-MS/MS analysis; type: ADME, organism-based; parameters: time upper 24 hr, dose 4 mg/kg, time lower 0.08 hr, route intravenous; details: in vivo; summary of the method: as §3
HCT-116 [13] = assay: Antiproliferative activity against human HCT116 cells assessed as growth inhibition at 2 uM after 72 hrs by CCK-8 assay relative to control; type: functional; details: HCT-116, 72 h, read-out: GI
Histone deacetylase 2 = Histone deacetylase 2 (Homo sapiens, UniProt Q92769); assay: Inhibition of recombinant human HDAC2 assessed as decrease in deacetylation of FLUOR DE LYS Green substrate preincubated for 10 mins followed by substrate addition and measured after 30 mins by fluorescence based assay
Histone deacetylase 2, sequence (Q92769 whole entry): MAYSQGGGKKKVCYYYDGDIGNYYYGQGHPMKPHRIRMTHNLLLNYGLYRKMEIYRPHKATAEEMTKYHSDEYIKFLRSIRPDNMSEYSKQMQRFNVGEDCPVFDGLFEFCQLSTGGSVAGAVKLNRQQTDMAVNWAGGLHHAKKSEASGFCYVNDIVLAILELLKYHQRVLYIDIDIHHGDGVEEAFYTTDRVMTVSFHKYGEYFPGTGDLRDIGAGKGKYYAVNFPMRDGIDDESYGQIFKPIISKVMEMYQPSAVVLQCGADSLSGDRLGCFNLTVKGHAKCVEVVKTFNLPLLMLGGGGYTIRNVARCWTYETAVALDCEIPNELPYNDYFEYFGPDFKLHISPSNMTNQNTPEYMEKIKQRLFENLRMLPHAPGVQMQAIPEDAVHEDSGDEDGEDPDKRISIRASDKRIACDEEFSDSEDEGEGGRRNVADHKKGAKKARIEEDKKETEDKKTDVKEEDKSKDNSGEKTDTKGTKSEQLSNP

A549 [14] = assay: Cell cycle arrest in human A549 cells assessed as increase in accumulation of cells at G2/M phase after 48 hrs by propidium iodide staining-based flow cytometry; type: functional
A549 [15] = assay: Induction of apoptosis in human A549 cells assessed as viable cells at 0.5 uM after 48 hrs by Annexin V-FITC/propidium iodide staining based flow cytometry (reference value: 98%); type: functional; details: A549, 48 h, read-out: Activity; summary of the method: as §1
[16] = Toxicity against nude Balb/c mouse xenografted with human A549 cells assessed as no change in body weight at 25 mg/kg, ip administered twice per day for 21 days and measured every 3 days during compound dosing; type: organism-based; details: in vivo
Summary of the method: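 Female BALB/c nude mice, 5–6 weeks, implanted s.c. in right axilla with 3×10⁶ A549 cells; randomized at ~95 mm³ tumor volume, 4 per group. Dosed ip 25 mg/kg twice daily for 21 days; vehicle controls got DMA & 5% Solutol HS-15 (5:95). Tumor size (V=length×width²/2) and body weight measured every 3 days; TGI from volume change relative to control.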

HCT-116 [17] = assay: Antiproliferative activity against human HCT116 cells assessed as decrease in cell viability after 72 hrs by CCK-8 assay; type: functional, cell-based; details: HCT-116, 72 h; summary of the method: as §2
SMMC-7721 [18] = assay: Antiproliferative activity against human SMMC7721 cells assessed as growth inhibition at 8 uM after 72 hrs by CCK-8 assay relative to control; type: functional; details: SMMC-7721, 72 h, read-out: GI
A549 [19] = assay: Antiproliferative activity against human A549 cells assessed as growth inhibition at 2 uM after 72 hrs by CCK-8 assay relative to control; type: functional; details: A549, 72 h, read-out: GI
Histone deacetylase 1 = Histone deacetylase 1 (Homo sapiens, UniProt Q13547); assay: Inhibition of recombinant human His tagged HDAC1 expressed in baculovirus infected insect cells assessed as decrease in deacetylation of FLUOR DE LYS Green substrate preincubated for 10 mins followed by substrate addition and measured after 30 mins by fluorescence based assay
Histone deacetylase 1, sequence (Q13547 whole entry): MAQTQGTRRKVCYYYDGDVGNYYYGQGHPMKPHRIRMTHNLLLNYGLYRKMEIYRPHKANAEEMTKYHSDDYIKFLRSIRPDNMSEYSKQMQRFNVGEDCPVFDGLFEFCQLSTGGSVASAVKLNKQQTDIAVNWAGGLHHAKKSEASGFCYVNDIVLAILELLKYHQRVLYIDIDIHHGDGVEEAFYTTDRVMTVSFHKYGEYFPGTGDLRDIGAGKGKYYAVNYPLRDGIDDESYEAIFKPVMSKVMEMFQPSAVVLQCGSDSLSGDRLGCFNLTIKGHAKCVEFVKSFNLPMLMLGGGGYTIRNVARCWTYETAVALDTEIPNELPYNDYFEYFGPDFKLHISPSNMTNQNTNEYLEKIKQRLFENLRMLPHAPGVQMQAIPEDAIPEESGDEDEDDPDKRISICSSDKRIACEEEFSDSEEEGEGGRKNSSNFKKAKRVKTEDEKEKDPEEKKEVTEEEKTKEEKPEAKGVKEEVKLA

A-375 [20] = assay: Antiproliferative activity against human A375 cells assessed as decrease in cell viability after 72 hrs by CCK-8 assay; type: functional, cell-based; details: A-375, 72 h; summary of the method: as §2
A549 [21] = assay: Induction of apoptosis in human A549 cells assessed as viable cells at 1 uM after 48 hrs by Annexin V-FITC/propidium iodide staining based flow cytometry (reference value: 98%); type: functional; details: A549, 48 h, read-out: Activity; summary of the method: as §1
A549 [22] = assay: Cell cycle arrest in human A549 cells assessed as accumulation of cells at G0/G1 phase at 2 uM after 48 hrs by propidium iodide staining-based flow cytometry (reference value: 73.35%); type: functional
[23] = target: Histone deacetylase 3/NCoR1 (Homo sapiens, UniProt O15379); assay: Inhibition of recombinant human HDAC3/NCOR1 assessed as decrease in deacetylation of FLUOR DE LYS SIRT1 substrate preincubated for 10 mins followed by substrate addition and measured after 30 mins by fluorescence based assay; type: protein-complex assay
Histone deacetylase 3/NCoR1, sequence (O15379 whole entry): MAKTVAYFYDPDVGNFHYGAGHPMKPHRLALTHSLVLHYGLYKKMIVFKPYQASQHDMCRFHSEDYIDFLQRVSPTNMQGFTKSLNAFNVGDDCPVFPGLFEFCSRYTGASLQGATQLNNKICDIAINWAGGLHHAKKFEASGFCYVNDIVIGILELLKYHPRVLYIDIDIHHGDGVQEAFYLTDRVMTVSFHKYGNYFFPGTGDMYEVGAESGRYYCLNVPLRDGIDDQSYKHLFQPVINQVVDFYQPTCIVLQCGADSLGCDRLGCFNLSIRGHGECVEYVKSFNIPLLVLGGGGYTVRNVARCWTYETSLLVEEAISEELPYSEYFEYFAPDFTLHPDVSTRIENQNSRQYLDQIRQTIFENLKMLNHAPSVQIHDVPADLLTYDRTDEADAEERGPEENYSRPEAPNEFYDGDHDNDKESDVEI
Histone deacetylase 3/NCoR1, sequence (O75376 whole entry, further chain): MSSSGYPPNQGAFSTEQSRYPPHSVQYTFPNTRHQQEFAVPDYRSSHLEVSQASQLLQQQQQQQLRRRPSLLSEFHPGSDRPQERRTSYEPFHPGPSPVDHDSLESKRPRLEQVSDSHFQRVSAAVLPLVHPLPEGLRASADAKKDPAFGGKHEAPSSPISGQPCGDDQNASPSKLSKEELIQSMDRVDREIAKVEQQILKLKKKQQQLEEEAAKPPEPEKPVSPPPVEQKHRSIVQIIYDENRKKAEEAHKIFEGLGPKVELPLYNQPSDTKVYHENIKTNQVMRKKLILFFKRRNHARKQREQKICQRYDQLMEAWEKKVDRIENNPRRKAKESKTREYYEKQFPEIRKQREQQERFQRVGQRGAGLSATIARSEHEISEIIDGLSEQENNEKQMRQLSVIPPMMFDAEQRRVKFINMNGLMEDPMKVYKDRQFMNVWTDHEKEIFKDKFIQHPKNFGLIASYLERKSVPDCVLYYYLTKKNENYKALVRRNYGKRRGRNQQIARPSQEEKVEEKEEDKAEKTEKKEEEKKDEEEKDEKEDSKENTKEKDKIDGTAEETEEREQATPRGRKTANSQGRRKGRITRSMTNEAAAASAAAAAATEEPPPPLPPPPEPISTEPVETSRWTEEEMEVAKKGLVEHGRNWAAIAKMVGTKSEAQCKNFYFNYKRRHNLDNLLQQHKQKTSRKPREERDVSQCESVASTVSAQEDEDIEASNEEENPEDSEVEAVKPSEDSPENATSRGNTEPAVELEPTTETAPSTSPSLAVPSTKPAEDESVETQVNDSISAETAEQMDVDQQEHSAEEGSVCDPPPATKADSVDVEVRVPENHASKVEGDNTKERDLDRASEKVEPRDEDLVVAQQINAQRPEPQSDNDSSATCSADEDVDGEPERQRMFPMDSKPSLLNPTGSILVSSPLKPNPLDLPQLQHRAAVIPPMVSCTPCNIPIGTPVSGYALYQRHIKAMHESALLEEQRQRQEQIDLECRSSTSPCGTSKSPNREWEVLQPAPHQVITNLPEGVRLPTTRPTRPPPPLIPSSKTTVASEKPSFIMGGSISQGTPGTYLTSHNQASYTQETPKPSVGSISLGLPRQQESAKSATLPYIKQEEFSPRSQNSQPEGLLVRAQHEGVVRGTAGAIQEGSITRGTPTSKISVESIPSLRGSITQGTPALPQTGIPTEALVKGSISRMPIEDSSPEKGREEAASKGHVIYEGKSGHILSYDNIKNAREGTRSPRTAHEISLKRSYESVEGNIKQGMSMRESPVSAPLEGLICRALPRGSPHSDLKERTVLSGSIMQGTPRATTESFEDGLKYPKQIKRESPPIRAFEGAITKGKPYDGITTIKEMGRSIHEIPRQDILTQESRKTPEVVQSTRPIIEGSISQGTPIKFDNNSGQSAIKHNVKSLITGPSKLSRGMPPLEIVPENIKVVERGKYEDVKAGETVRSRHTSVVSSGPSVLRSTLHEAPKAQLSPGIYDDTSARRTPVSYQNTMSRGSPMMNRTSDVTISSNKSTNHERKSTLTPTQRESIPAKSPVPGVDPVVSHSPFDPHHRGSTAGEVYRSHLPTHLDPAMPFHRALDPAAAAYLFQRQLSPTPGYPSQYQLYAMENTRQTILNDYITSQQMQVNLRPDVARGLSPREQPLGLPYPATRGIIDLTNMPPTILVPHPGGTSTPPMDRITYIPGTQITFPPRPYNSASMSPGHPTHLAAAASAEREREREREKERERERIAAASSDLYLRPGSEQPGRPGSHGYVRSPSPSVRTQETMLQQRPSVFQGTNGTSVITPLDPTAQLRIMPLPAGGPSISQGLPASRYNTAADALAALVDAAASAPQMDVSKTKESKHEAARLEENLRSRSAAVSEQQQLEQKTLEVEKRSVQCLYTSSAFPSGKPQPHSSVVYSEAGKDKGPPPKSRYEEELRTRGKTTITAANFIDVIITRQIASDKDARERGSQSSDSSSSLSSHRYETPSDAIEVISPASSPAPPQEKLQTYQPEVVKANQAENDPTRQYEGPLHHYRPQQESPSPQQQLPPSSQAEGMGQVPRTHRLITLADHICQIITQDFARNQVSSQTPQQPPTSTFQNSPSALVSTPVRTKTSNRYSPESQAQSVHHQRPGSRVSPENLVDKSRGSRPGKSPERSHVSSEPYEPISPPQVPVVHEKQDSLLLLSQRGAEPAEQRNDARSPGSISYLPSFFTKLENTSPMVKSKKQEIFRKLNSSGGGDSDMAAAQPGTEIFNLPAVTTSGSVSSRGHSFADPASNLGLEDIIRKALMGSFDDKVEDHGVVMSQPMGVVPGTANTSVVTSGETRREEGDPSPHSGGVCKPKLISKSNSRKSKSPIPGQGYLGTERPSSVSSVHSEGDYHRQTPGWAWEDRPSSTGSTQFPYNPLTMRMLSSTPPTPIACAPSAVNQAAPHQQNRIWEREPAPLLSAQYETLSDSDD

A549 [24] = assay: Induction of apoptosis in human A549 cells assessed as early apoptotic cells at 0.5 uM after 48 hrs by Annexin V-FITC/propidium iodide staining based flow cytometry (reference value: 1.19%); type: functional; summary of the method: as §1
A549 [25] = assay: Cell cycle arrest in human A549 cells assessed as accumulation of cells at S phase at 2 uM after 48 hrs by propidium iodide staining-based flow cytometry (reference value: 12.83%); type: functional

Row | SMILES | Activity (A549 [1]) [%] | inhibition of growth at 2 µM (A-375 [2]) [%] | Activity (A549 [3]) [%] | inhibition of growth at 2 µM (SMMC-7721 [4]) [%] | inhibition of growth at 8 µM (A-375 [5]) [%] | IC50 (A549 [6]) [nM] | Activity (A549 [7]) [%] | IC50 (NIH3T3) [µM] | clearance [8] [mL/min/kg] | inhibition of growth at 8 µM (A549 [9]) [%] | inhibition (A549 [10]) | IC50 (SMMC-7721 [11]) [nM] | AUC(0-t) [12] [ng·h/mL] | inhibition of growth at 2 µM (HCT-116 [13]) [%] | IC50 (Histone deacetylase 2) [nM] | Activity (A549 [14]) | viability at 0.5 µM (A549 [15]) [%] | Activity [16] | IC50 (HCT-116 [17]) [nM] | inhibition of growth at 8 µM (SMMC-7721 [18]) [%] | also measured
1 | COc1ccc(SCc2ccc(C(=O)Nc3ccccc3N)cc2)cc1 | 13.8 | 10.2 | 18.07 | 33.1 | 81.8 | 2570 | 20.63 | 4.04 | 90.1 | 70.7 | Dose-dependent effect | 2170 | 737 | 73.3 | 205 | Dose-dependent effect | 66 | Non-Toxic | 1640 | 80.1 | inhibition of growth at 2 µM (A549 [19]): 45.7%; IC50 (Histone deacetylase 1): 16 nM; IC50 (A-375 [20]): 3010 nM; viability at 1 µM (A549 [21]): 67.9%; Activity (A549 [22]): 39.3%; IC50 [23]: 136 nM; Activity (A549 [24]): 5.21%; Activity (A549 [25]): 12.64%
2 | CCc1ccc(SCc2ccc(C(=O)Nc3ccccc3N)cc2)cc1 | 1.14 | 19.6 | 53.55 | 25.7 | 71.1 | 3040 | 9.74 | 3.66 | 76.3 | 91.4 | Dose-dependent effect | 1750 | 868 | 40.7 | 144 | Dose-dependent effect | 80.8 | Non-Toxic | 1740 | 82.9 | inhibition of growth at 2 µM (A549 [19]): 53.6%; IC50 (Histone deacetylase 1): 71 nM; IC50 (A-375 [20]): 2420 nM; viability at 1 µM (A549 [21]): 70.4%; Activity (A549 [22]): 24%; IC50 [23]: 215 nM; Activity (A549 [24]): 11%; Activity (A549 [25]): 9.52%
